# Measured values as given in article PMC2834294 (Chemistry & biology, 2010).
# Columns and labels:
# Type in all cases: cell-based
# TRPML3 [1] = biological target: T1, TRPML3 (Homo sapiens, UniProt Q8TDD5); experiment: Whole-cell patch-clamp, HEK293 cells transiently transfected with TRPML3
# T1 sequence (Q8TDD5 1-553): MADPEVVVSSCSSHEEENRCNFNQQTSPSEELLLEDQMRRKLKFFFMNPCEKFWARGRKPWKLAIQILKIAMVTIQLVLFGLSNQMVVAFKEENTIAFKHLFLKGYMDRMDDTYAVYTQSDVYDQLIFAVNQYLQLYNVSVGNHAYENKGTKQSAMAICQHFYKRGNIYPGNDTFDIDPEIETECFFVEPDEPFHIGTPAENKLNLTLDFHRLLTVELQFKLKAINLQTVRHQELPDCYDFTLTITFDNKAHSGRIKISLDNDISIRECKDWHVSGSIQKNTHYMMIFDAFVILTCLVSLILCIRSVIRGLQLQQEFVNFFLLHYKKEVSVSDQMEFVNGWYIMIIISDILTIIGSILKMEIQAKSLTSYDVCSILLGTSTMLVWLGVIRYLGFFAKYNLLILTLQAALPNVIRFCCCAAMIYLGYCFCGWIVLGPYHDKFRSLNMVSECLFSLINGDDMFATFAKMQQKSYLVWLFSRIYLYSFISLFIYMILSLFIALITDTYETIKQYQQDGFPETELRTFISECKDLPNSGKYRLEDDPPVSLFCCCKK
# In short: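 Whole-cell patch clamp was done on HEK293 cells 24 h after transient transfection with human TRPML3 or YFP; constitutively active TRPML3(A419P) cells served as positive control. Bath solution (mM): 138 NaCl, 5.4 KCl, 2 MgCl2, 2 CaCl2, 10 HEPES, 10 d-glucose; pH 7.4. Pipette solution (mM): 140 CsCl, 10 HEPES, 3 ATP-Na, 1 BAPTA, 2 MgCl2; pH 7.2. Compounds at 10 µM were perfused. Capacitance-normalized current at −80 mV is reported as mean ± SEM, n≥3.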
# TRPML3 [2] = tested on: TRPML3
# In short: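 Whole-cell recordings used HEK293 cells expressing TRPML3 with 100% series-resistance compensation. Pipette solution (mM): 140 CsCl, 10 HEPES, 3 ATP-Na, 1 BAPTA, 2 MgCl2; pH 7.2. Compound at 10 µM was perfused in endolymph-like solution (mM: 2 NaCl, 150 KCl, 0.25 CaCl2, 10 HEPES, 10 glucose; pH 7.4) or in standard bath. Inward current at −80 mV was normalized to capacitance.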
# [3] = biological target: T2, TRPML3 coexpressed with dynamin (Homo sapiens, UniProt Q8TDD5); experiment: Calcium imaging, HEK293 cells coexpressing wild type dynamin with TRPML3; conditions: compared to control experiments
# T2 sequence (Q8TDD5 1-553): T1 sequence (Q8TDD5 1-553)
# In short: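 HEK293 cells were transiently cotransfected (Genejammer) with wild-type dynamin and TRPML3 and imaged 24 h later. Cells on glass coverslips were loaded with 4 µM fura-2-AM in bath solution (mM: 138 NaCl, 6 KCl, 2 MgCl2, 2 CaCl2, 10 HEPES, 5.5 D-glucose; pH 7.4). Responses to activators were compared with control transfections.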
# [4] = tested on: TRPM2, TRPV2, TRPC3, TRPN1, TRPA1; experiment: Fura-2 calcium imaging selectivity, HEK293 cells expressing other TRP channels
# In short: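 HEK293 cells were transiently transfected (Genejammer) with expression vectors for each TRP channel and measured 24 h later. Cells on coverslips were loaded with 4 μM fura-2-AM in bath solution (mM: 138 NaCl, 6 KCl, 2 MgCl₂, 2 CaCl₂, 10 HEPES, 5.5 D-glucose, pH 7.4). [Ca²⁺]i increases to 10 µM test compound were imaged on a monochromator-based system.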
compound,measurement,setting,value
"Cc1cc(C)c(C2=NOC3C4CCC(C4)C23)c(C)c1 (stereo not drawn) [SN-2, 5-mesityl-3-oxa-4-azatricyclo[5.2.1.0∼2,6∼]dec-4-ene]",nA/pF (-80 mV) (TRPML3),"TRPML3 [1]; current density at −80 mV, 10 µM in standard bath solution, mean ±SEM (n≥3)",−0.30 ±0.07 nA/pF
same,average current density relative to constitutively active TRPML3 A419P,"TRPML3 [1]; whole-cell, −80 mV",comparable to average current densities obtained from cells expressing the constitutively active varitint-waddler mutant isoform A419P
same,"increase in current densities, compound + ELS vs ELS alone or compound in SBS","TRPML3 [2]; 10 µM compound, ELS 2 mM Na+, 150 mM K+",≤ 10 fold
same,"average current densities, compound + ELS","TRPML3 [2]; 10 µM, at −80 mV",up to 3 nA/pF
same,response when wild type dynamin coexpressed with TRPML3 in HEK293 cells,[3],reduction in response
same,activation of other TRP channels tested,[4],did not show any activity on other TRP channels
